Each block holds one compound with its values, some of them ahead of it.
Tests used:
[1] = target: Glycogen synthase kinase-3 alpha (Homo sapiens) (UniProt P49840); experiment: Inhibition of human recombinant GSK3A at 500 nM related to control ULK1
[2] = target: T1, Eukaryotic translation initiation factor 2-alpha kinase 3 (Homo sapiens) (UniProt Q9NZJ5); experiment: Inhibition of human recombinant PEK at 500 nM related to control ULK1
T1 sequence (whole entry): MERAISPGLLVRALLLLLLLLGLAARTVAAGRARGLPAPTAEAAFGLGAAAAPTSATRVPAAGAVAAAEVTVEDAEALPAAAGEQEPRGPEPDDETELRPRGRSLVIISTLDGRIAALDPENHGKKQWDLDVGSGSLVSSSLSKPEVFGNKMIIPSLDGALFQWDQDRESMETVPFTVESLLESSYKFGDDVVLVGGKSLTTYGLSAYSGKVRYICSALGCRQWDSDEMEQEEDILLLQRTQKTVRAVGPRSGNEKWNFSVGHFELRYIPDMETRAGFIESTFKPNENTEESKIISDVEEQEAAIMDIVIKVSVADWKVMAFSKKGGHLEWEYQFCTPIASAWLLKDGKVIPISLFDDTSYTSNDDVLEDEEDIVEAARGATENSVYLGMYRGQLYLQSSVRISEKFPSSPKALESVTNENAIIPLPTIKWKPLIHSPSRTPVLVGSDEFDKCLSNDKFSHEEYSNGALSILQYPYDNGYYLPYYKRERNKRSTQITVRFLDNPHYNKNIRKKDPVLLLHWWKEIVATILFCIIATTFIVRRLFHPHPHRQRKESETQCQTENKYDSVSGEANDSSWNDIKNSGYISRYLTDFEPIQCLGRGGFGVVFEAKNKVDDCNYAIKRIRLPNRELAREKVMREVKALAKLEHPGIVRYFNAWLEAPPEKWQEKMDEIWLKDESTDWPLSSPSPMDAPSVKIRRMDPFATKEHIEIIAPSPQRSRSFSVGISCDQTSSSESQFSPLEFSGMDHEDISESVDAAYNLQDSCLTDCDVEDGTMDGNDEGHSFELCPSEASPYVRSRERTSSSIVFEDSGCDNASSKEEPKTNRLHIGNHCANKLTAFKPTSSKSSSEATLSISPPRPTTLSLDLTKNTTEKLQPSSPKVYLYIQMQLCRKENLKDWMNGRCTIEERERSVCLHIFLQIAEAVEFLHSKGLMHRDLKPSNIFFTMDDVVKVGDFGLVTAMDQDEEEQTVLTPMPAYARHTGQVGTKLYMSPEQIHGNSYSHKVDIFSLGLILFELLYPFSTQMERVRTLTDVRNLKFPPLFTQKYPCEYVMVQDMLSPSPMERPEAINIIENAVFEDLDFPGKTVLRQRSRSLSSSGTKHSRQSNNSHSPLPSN

[3] = target: Serine/threonine-protein kinase Nek4 (Homo sapiens) (UniProt P51957); experiment: Inhibition of human recombinant NEK4 at 500 nM in presence of ATP by radiometric assay relative to control
[4] = target: T2, Dual specificity mitogen-activated protein kinase kinase 6 (Homo sapiens) (UniProt P52564); experiment: Inhibition of human recombinant MAP2K6 at 500 nM in presence of ATP by radiometric assay relative to control
T2 sequence (whole entry): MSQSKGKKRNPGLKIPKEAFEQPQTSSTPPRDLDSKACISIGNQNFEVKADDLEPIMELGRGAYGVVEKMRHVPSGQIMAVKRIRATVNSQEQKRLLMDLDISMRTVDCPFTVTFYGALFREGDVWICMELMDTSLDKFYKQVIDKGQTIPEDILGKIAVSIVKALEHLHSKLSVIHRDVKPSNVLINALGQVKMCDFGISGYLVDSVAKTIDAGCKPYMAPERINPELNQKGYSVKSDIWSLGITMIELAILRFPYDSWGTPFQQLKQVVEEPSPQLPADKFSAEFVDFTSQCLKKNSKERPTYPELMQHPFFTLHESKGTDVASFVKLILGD

[5] = target: Hepatocyte growth factor receptor (Homo sapiens) (UniProt P08581); experiment: Inhibition of human recombinant MET at 500 nM related to control ULK1
[6] = target: Activated CDC42 kinase 1 (Homo sapiens) (UniProt Q07912); experiment: Inhibition of human recombinant ACK at 15 nM related to control ULK1
[7] = target: Serine/threonine-protein kinase N2 (Homo sapiens) (UniProt Q16513); experiment: Inhibition of human recombinant PKN2 at 15 nM in presence of ATP by radiometric assay relative to control
[8] = target: Calcium/calmodulin-dependent protein kinase type 1 (Homo sapiens) (UniProt Q14012); experiment: Inhibition of human recombinant CaMK1a at 15 nM related to control ULK1
[9] = target: Calcium/calmodulin-dependent protein kinase type 1D (Homo sapiens) (UniProt Q8IU85); experiment: Inhibition of human recombinant CaMK1d at 40 nM related to control ULK1
[10] = target: Serine-protein kinase ATM (Homo sapiens) (UniProt Q13315); experiment: Inhibition of human recombinant ATM at 40 nM in presence of ATP by radiometric assay relative to control
Method in brief: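 Panel of 327 recombinant human kinases, each assayed in vitro by radiometric activity assay in duplicate at a single inhibitor concentration per compound, chosen with reference to its ULK1 inhibition. Activity remaining was expressed as percent of vehicle control, and percent inhibition was calculated as 100 minus percent activity remaining.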

[11] = target: Serine/threonine-protein kinase PAK 2 (Homo sapiens) (UniProt Q13177); experiment: Inhibition of human recombinant PAK2 at 40 nM in presence of ATP by radiometric assay relative to control
[12] = target: BDNF/NT-3 growth factors receptor (Homo sapiens) (UniProt Q16620); experiment: Inhibition of human recombinant TRKB at 40 nM in presence of ATP by radiometric assay relative to control
[13] = target: LIM domain kinase 1 (Homo sapiens) (UniProt P53667); experiment: Inhibition of human recombinant LIMK1 at 40 nM related to control ULK1
Sequence of LIM domain kinase 1 (Homo sapiens) (P53667 whole entry, looked up, the tested form may be a part): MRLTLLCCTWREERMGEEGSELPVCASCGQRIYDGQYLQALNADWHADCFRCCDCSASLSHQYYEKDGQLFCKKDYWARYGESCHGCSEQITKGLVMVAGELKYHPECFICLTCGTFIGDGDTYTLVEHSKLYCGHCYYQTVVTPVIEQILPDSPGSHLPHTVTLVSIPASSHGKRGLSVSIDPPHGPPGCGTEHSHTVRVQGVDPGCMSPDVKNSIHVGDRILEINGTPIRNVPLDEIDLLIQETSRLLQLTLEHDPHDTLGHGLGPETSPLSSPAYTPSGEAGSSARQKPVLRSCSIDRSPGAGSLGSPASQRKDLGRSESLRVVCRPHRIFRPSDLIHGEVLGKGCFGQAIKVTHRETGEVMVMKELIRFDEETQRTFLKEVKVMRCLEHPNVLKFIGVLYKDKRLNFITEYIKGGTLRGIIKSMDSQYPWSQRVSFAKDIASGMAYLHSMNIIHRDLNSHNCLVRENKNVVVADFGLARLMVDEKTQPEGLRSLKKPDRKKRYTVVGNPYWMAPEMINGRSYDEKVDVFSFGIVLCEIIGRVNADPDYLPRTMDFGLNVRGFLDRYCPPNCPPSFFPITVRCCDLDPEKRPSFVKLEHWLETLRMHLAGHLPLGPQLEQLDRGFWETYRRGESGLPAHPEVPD

Sequence of Serine/threonine-protein kinase PAK 2 (Homo sapiens) (Q13177 whole entry): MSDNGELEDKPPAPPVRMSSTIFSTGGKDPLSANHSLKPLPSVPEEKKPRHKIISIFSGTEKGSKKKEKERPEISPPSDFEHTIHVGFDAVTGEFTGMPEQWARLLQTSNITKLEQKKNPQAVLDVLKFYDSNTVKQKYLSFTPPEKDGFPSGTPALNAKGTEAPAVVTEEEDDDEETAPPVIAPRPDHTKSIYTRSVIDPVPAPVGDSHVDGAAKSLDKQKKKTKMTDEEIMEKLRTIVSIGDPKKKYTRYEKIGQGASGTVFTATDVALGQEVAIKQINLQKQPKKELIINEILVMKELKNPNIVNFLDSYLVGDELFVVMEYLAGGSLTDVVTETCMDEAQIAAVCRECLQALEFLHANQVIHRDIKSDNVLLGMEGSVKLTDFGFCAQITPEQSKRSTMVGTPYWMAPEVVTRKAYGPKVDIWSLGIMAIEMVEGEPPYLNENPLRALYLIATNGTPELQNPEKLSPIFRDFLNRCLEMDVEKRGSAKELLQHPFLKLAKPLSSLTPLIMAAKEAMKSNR
Sequence of Serine/threonine-protein kinase N2 (Homo sapiens) (Q16513 whole entry, looked up): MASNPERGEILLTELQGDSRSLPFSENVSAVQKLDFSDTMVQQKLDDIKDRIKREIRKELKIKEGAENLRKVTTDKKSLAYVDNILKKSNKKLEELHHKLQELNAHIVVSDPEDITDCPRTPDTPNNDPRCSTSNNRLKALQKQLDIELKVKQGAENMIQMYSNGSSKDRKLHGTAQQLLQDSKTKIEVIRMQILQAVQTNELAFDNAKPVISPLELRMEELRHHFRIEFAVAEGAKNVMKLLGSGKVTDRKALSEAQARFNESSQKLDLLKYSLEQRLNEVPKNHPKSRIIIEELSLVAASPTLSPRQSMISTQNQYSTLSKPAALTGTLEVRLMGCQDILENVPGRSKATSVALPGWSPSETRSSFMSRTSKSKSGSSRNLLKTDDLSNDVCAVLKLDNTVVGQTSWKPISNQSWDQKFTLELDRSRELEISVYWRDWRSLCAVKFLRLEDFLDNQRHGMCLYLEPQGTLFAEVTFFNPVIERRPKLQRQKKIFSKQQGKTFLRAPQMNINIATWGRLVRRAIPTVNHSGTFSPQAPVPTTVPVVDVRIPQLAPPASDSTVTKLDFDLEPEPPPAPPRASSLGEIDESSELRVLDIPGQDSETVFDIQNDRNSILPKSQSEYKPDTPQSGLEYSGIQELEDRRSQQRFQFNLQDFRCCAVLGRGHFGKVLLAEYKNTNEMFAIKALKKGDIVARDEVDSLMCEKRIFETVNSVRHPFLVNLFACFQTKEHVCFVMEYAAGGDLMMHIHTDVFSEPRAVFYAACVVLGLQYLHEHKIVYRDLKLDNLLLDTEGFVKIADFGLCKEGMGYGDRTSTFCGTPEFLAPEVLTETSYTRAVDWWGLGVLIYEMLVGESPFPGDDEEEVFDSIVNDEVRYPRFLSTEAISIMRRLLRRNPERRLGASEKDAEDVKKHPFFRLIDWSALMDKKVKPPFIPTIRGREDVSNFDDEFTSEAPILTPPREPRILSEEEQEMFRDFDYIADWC
Sequence of BDNF/NT-3 growth factors receptor (Homo sapiens) (Q16620 32-822 limits assumed): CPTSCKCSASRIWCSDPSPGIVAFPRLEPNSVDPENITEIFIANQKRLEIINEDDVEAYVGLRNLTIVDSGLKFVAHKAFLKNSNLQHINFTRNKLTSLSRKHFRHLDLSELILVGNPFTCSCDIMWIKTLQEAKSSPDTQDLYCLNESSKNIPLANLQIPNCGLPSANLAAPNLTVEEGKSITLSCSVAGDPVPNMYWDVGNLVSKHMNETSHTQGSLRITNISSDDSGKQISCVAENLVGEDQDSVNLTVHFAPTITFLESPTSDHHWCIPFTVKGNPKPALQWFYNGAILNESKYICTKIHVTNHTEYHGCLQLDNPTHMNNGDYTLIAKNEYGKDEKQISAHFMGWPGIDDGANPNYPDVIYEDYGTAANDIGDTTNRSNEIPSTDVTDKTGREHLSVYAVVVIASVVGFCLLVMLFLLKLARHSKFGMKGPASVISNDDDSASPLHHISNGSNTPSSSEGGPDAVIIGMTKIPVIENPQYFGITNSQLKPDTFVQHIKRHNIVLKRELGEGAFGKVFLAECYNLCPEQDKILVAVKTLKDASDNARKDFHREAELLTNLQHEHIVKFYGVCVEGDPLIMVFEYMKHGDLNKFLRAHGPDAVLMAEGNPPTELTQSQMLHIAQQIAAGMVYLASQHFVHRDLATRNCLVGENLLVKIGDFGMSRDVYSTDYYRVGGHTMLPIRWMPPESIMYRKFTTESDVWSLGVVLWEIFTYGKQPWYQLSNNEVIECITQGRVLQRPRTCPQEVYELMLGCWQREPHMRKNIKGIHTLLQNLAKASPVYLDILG
Sequence of Hepatocyte growth factor receptor (Homo sapiens) (P08581 whole entry, looked up): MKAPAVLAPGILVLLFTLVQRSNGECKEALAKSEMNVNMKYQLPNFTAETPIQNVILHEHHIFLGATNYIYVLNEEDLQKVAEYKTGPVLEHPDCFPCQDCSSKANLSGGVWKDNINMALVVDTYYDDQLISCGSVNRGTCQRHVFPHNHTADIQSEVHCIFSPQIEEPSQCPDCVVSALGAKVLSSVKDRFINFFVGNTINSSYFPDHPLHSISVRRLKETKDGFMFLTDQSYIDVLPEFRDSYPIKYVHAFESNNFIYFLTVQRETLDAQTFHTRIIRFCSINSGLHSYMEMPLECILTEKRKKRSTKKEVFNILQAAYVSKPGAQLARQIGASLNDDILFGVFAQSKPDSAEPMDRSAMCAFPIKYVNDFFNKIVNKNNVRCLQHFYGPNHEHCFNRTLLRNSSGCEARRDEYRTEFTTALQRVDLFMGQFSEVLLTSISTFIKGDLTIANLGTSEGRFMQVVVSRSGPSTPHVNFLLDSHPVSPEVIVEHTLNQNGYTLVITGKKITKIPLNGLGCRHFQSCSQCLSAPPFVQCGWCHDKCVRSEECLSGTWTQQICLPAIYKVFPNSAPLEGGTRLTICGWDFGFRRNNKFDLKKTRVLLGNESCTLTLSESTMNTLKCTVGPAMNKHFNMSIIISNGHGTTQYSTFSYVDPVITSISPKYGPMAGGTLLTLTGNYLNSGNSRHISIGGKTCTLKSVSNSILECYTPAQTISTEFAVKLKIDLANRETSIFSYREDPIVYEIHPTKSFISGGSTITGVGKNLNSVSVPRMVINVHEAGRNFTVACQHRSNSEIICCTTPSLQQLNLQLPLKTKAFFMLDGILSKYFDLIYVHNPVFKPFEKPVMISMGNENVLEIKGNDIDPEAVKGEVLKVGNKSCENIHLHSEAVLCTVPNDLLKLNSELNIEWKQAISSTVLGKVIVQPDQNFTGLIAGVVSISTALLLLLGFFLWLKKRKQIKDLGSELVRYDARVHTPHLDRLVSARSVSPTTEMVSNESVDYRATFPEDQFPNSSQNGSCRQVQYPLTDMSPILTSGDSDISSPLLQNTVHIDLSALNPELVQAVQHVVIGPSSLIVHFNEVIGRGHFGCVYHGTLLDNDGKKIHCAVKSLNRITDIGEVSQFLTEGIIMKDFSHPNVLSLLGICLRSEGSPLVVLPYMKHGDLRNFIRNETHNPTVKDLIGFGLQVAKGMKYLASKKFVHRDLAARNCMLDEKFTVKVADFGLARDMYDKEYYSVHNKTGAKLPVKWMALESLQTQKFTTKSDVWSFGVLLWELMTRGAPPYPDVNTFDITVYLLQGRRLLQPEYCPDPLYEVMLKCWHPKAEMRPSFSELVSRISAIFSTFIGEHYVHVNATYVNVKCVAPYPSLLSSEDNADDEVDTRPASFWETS
Sequence of Calcium/calmodulin-dependent protein kinase type 1 (Homo sapiens) (Q14012 whole entry, looked up): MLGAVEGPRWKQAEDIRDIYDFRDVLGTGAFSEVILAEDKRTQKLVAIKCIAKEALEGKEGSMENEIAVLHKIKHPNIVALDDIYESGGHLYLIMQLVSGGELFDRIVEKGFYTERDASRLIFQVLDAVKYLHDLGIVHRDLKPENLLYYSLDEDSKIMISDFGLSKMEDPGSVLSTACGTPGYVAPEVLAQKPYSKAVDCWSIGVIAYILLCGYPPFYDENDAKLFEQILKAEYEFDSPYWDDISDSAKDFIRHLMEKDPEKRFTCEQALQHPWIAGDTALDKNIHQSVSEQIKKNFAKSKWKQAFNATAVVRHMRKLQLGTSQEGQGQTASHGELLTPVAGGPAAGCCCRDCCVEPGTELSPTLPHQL

fold change (FC) [1]: 0
fold change (FC) [2]: 0
inhibition [3]: 23%
inhibition [4]: 5%
fold change (FC) [5]: 0.43
Compound: CNC(=O)c1ccccc1Oc1nc(Nc2cc(OC)c(OC)c(OC)c2)ncc1Br

fold change (FC) [6]: 0
inhibition [7]: 0%
fold change (FC) [8]: 0.08
Compound: CC(C)[C@H](NC(=O)c1cc(-c2cnn3cc(-c4ccc(OCCN5CCCCC5)cc4)cnc23)cs1)C(F)(F)F

fold change (FC) [9]: 0
inhibition [10]: 5%
inhibition [11]: 0%
inhibition [12]: 19%
fold change (FC) [13]: 0.21
Compound: O=C(N[C@@H](C1CC1)C(F)(F)F)c1cc(-c2cnn3cc(-c4ccc(F)cc4)cnc23)cs1
